From PubChem BioAssay AID743238 (Broad Institute, 2013) come the findings set out here.

The structures appear in SMILES notation. Screen size: about 360,000 compounds; about 200 (0.056%) were called active.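 How the source made its calls: active means mean normalized replicate activation at least 10% and every replicate at or above 10%; inconclusive means only one of the two criteria met; inactive means mean below 10% and not all replicates reach 10%.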 The entries come from a sample that favours actives as a whole.

This assay can be described thus: Xi reactivation inducers in mouse fibroblasts – imaging, XiGFP fibroblasts, GFP high-content imaging, set 2, primary screen (AID 743238).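 Further: 0% = median of on-plate neutral control wells and 100% = ellipticine 6 µM median.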 The conditions noted are these: % GFP-positive cells imaging, 3 d, at 7.58 µM, stronger effect = higher value, cells co-treated with 5-aza-dC sensitizer, scaled so ellipticine positive control = 100%. In outline: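 Material: XiGFP fibroblasts, SV40-immortalized; Buffer or medium: DMEM containing 5-aza-dC; Compound dosing: single point; Times: 3 days compound exposure.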
With `Cc1ccccc1CN(C)C[C@H]1OCc2cn(nn2)CCCC(=O)N([C@@H](C)CO)C[C@H]1C`, the activation was 0.238% (inactive).

For the molecule `CCCNC(=O)C[C@H]1C[C@@H]2c3cc(NC(=O)COC)ccc3O[C@@H]2[C@@H](CO)O1`, the activation was -0.017% (inactive). With `COc1ccccc1C(=O)N/C(=C/c1ccc2c(c1)OCO2)C(=O)Nc1cccc(C(=O)O)c1`, the activation was 0.184% (inactive).

`O=C(C[C@@H]1CC[C@H]2[C@@H](COC[C@@H](O)CN2CC2CC2)O1)NCc1ccc(Cl)cc1`: the activation is 0.122% (inactive). In the case of `COc1ccccc1NC(=O)N1CC(=O)N2[C@H](CO)[C@@H](c3ccc(C#Cc4ccc(F)cc4)cc3)[C@H]2C1` it was -0.0395% (inactive); in that of `COc1ccc2c(c1)c(C(=O)N/N=C/c1cccs1)c(C)n2C`, 0.148% (inactive).

For the molecule `O=C(c1cccc(F)c1)N1CC[C@@H]2[C@H](CO)Nc3ccc(C#Cc4ccccc4)cc3[C@@H]21`, the activation is 0.0425% (inactive).

For the molecule `COc1ccc(NC(=O)Nc2ccc3c(c2)[C@H]2C[C@H](CC(=O)NC4CCCC4)O[C@@H](CO)[C@H]2O3)cc1`, the activation is 4.51% (inactive). Turning to `O=C(Nc1ccc(F)cc1)N1CC(=O)N2[C@H](CO)[C@H](c3ccc(C#Cc4ccccc4)cc3)[C@H]2C1`, the activation is 0.018% (inactive). With `CCS(=O)(=O)N1CC(=O)N2[C@H](C1)[C@@H](c1ccc(C#Cc3ccc(F)cc3)cc1)[C@@H]2CO`, the activation was 0.458% (inactive). In the case of `COc1ccc2c3c(n(C)c2c1)[C@H](CO)N(C(C)=O)CC31CN(Cc2ccc(Cl)cc2)C1` it was -0.0005% (inactive); in that of `CN1C(=O)c2cc(NC(=O)c3ccc(Cl)cc3)ccc2OC[C@H]2O[C@H](CC(=O)O)CC[C@H]21`, 0.521% (inactive); in that of `CC(C)NC(=O)N(C)C[C@@H]1Oc2ncc(C#CC3CC3)cc2C(=O)N([C@@H](C)CO)C[C@H]1C`, -0.634% (inactive). In the case of `C[C@@H]1CCCCO[C@@H](CN(C)S(=O)(=O)c2cn(C)cn2)[C@@H](C)CN([C@@H](C)CO)C(=O)c2cc(NC(=O)Nc3ccc(C(F)(F)F)cc3)ccc2O1` it was -0.98% (inactive); in that of `C[C@H]1CN([C@@H](C)CO)C(=O)c2cccc(NS(=O)(=O)c3ccc(F)cc3)c2O[C@@H]1CN(C)C`, -0.0195% (inactive).

Take `C[C@H]1CN([C@@H](C)CO)C(=O)Cc2cc(NC(=O)Cc3ccccc3)ccc2O[C@@H]1CN(C)S(=O)(=O)c1ccc(Cl)cc1`: the activation was -1.34% (inactive). With `O=C(C[C@@H]1CC[C@H]2[C@@H](COC[C@@H](O)CN2S(=O)(=O)c2cccc(F)c2)O1)NCCCN1CCOCC1`, the activation is -0.0535% (inactive).

For `Cc1cccc(N2CCN(C(C)C(=O)N3CCc4ccccc43)CC2)c1C` (stereo not drawn), the activation is 0.0055% (inactive).

Regarding `Nc1c(C(=O)c2cccs2)sc2nsc(SCCN3CCCCC3)c12`, the activation is 114% (active). Under `O=C(C[C@H]1C=C[C@@H](NC(=O)CC2CC2)[C@H](CO)O1)NCc1ccc(-c2ccccc2)cc1` stands 0.158% (inactive). Under `C/C=C/c1ccc([C@H]2[C@@H](CO)N3CCCCN(C(=O)c4ccc(F)cc4)C[C@@H]23)cc1` stands 0.11% (inactive); under `COc1ccc(S(=O)(=O)Nc2ccc3c(c2)CC(=O)N([C@@H](C)CO)C[C@@H](C)[C@H](CN(C)S(=O)(=O)c2ccccc2)O3)cc1`, 0.178% (inactive). Turning to `O=C(N[C@@H]1CC[C@H](CCn2cc(C3CC3)nn2)O[C@H]1CO)c1cccnc1`, the activation is -0.107% (inactive).

`C[C@@H]1CN([C@@H](C)CO)C(=O)c2cc(C#CC3CCCCC3)cnc2O[C@@H]1CN(C)Cc1cncnc1`: the activation was -1.05% (inactive). In the case of `C[C@@H]1CN([C@@H](C)CO)C(=O)c2cc(NC(=O)Nc3cccc4ccccc34)ccc2O[C@H]1CN(C)Cc1ccc(Oc2ccccc2)cc1` it was 0.262% (inactive); in that of `CC(C)CC#Cc1cnc2c(c1)C(=O)N([C@H](C)CO)C[C@H](C)[C@H](CN(C)CC1CCOCC1)O2`, 0.516% (inactive); in that of `C[C@H]1CN([C@@H](C)CO)C(=O)c2c(c3ccccc3n2C)-c2ccccc2CO[C@H]1CN(C)S(=O)(=O)c1ccc(C#N)cc1`, -1.22% (inactive). In the case of `COc1ccc(N2C(=O)C3CCCN3C2c2cccs2)cc1` (stereo not drawn) it was -0.124% (inactive); in that of `C[C@H](CO)N1C[C@H](C)[C@@H](CN(C)Cc2cccnc2)Oc2ncc(/C=C/c3ccccc3)cc2C1=O`, -0.672% (inactive); in that of `O=C(NC1CCCC1)N1CC(=O)N2[C@H](C1)[C@H](c1ccc(/C=C/c3ccccc3)cc1)[C@@H]2CO`, 0.335% (inactive). Under `CCCC(=O)N1CCC2(CC1)CN[C@H](CO)c1[nH]c3cc(OC)ccc3c12` stands -0.018% (inactive).

For `C[C@@H]1CN([C@@H](C)CO)C(=O)Cc2cc(NC(=O)C3CC3)ccc2O[C@H]1CN(C)C(=O)NC1CCCCC1`, the activation was -0.834% (inactive). In the case of `O=C(Nc1cc(F)ccc1F)N[C@H]1CC[C@H](CCn2cc(C3CCCC3)nn2)O[C@@H]1CO` it was 0.418% (inactive); in that of `C[C@@H]1CN([C@H](C)CO)C(=O)c2cc(-c3ccccc3F)cnc2O[C@H]1CN(C)C(=O)CN(C)C`, 3.17% (inactive). Consider `C[C@H]1CN([C@@H](C)CO)C(=O)CCCn2cc(nn2)CO[C@H]1CN(C)C(=O)Nc1ccc(F)cc1`, for which the activation is -0.396% (inactive).

Regarding `Cc1ccc(S(=O)(=O)Nc2ccc3c(c2)C(=O)N(C)[C@@H]2CC[C@@H](CC(=O)O)O[C@H]2CO3)cc1`, the activation is 0.151% (inactive). For the molecule `CO[C@@H]1CN(C)C(=O)c2cc(NC(=O)Nc3ccccc3F)ccc2OC[C@H](C)NC[C@H]1C`, the activation is -0.018% (inactive). As to `COc1ccc(N2C(=O)C3CCCN3C2c2cccc(OC)c2)cc1` (stereo not drawn), the activation is 12.3% (active). In the case of `COc1ccc(NC(=O)N(C)C[C@H]2Oc3c(NC(=O)Nc4cccc5ccccc45)cccc3C(=O)N([C@@H](C)CO)C[C@H]2C)cc1`, the activation is -0.612% (inactive).
